# Measured values from different studies.
# Lines come from different studies, so protocols differ.
# Target: Voltage-gated inwardly rectifying potassium channel KCNH2 (KCNH2, Homo sapiens, UniProt Q12809)
SMILES,test,test system,setting,quantity,value
NC/C(=C\F)COc1cccc(Cn2c(=S)[nH]c(=O)c3[nH]cnc32)c1,"ion current, inhibitor",,10 µM,inhibition,3.8%
COc1cc(N)c(Cl)cc1C(=O)NC1CCN(CCCOc2ccc(F)cc2)CC1OC (stereo not drawn),"ion current, inhibitor, patch clamp",HEK293,"100 pM, pH 7.4",inhibition,3.11%
COC1=CC(c2ccc[nH]2)=N/C1=C\c1[nH]c(Cc2ccc(OC(F)(F)F)cc2)cc1Cc1ccc(OC(F)(F)F)cc1,"ion current, inhibitor, patch clamp",,50 µM,inhibition,26.6%
CN1C[C@H](COc2nccc3c(NCc4ccco4)cc(Cl)nc23)OC1=O,"ion current, inhibitor",HEK293,30 µM,inhibition,37.1%
CC(C)(C)c1sc2ncnc(Oc3c(F)cccc3OC(F)(F)F)c2c1-c1ccc(Cl)cc1,"ligand displacement, radioligand",,10 µM,inhibition,> 50%
CC(=O)N1CCC(C(=O)N2CCN3C(=O)c4cc(-c5ccccc5)ccc4NC(=O)C3C2)CC1 (stereo not drawn),"ion current, inhibitor, patch clamp",HEK293,10 µM,inhibition,4%
CCCN1CCCC[C@H]1C(=O)Nc1c(C)cccc1C,"ion current, inhibitor, patch clamp",,100 µM,inhibition,82.3%
CCOC(=O)C1=C(CN2CCC[C@@H]2C(=O)Nc2ccc(B(O)O)cc2)NC(c2nccs2)=N[C@H]1c1ccc(F)cc1Br,"ion current, inhibitor, patch clamp",HEK293,"1 µM, pH 7.4",inhibition,14.6%
Cn1cc2c(C(=O)O)ccc(NS(=O)(=O)c3ccc(OCC4CCC4)c(Cl)c3)c2n1,ion current,,,IC50,> 10 µM
